The source made the active and inactive calls.
What was measured:
[1] = biological target: T1, Voltage-dependent T-type calcium channel subunit alpha-1H (Homo sapiens, UniProt O95180); test: Inhibition of human CaV3.2 expressed in HEK293 cells assessed as suppression of T-current amplitude by measuring remaining activity at 3 uM after 10 mins by whole cell patch clamp method relative to control; type: cell-based
In short: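 HEK293 cells stably expressing human Cav3.2 were recorded by whole-cell patch clamp, holding at −90 mV with a 30 mV test pulse evoking Ba²⁺ currents. Remaining T-current after 3 μM compound is given as % of control; some entries were measured at 1 μM.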

[2] = biological target: T1, Voltage-dependent T-type calcium channel subunit alpha-1H; test: Inhibition of human CaV3.2 expressed in HEK293 cells assessed as suppression of T-current amplitude after 10 mins by whole cell patch clamp method; type: cell-based
In short: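 Whole-cell patch clamp was done on HEK293 cells stably expressing human Cav3.2. Membrane was held at −90 mV and Ba²⁺ currents were evoked by a 30 mV test pulse. IC50 was derived from T-current suppression.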

[3] = Inhibition of T-type calcium channel in human Jurkat cells assessed as suppression of thapsigargin-induced intracellular calcium flux after 1 hr by indo-1 dye-based spectrofluorometric method; type: cell-based
[4] = tested on: Mus musculus; test: Antihyperalgesic activity in ddY mouse assessed as suppression of partial sciatic nerve ligation-induced mechanical allodynia at 10 mg/kg, ip administered 7 days by Von Frey test; type: functional, organism-based
In short: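 Male ddY mice (18–25 g) had the right sciatic nerve partially ligated under isoflurane and were tested one week later. Dosing was i.p. as a suspension in 0.5% carboxymethyl cellulose sodium, with vehicle-treated sham and PSNL groups. Ipsilateral hindpaw threshold was measured by von Frey up-down method before ligation and 0–90 min after injection. Data are mean with S.E.M. (5–11 mice), analysed non-parametrically.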

[5] = biological target: Voltage-dependent T-type calcium channel subunit alpha-1G (Homo sapiens, UniProt O43497); test: Inhibition of human CaV3.1 expressed in HEK293 cells assessed as suppression of T-current after 10 mins by whole cell patch clamp method; type: cell-based
[6] = Inhibition of T-type calcium channel (unknown origin); set-up: species or system Homo sapiens
[7] = tested on: Mus musculus; test: Antihyperalgesic activity in ddY mouse assessed as suppression of partial sciatic nerve ligation-induced mechanical allodynia at 20 mg/kg, ip administered 7 days by Von Frey test; type: functional, organism-based
In short: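 Male ddY mice (18–25 g) had the right sciatic nerve partially ligated under isoflurane and were tested 7 days later. Compound was suspended in 0.5% CMC-Na and given i.p. Ipsilateral hindpaw threshold was measured by von Frey up-down method before ligation and over 0–90 min post-dose. Data are mean ± S.E.M. (5–11 mice) with non-parametric statistics.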

Voltage-dependent T-type calcium channel subunit alpha-1G, sequence (O43497 whole entry): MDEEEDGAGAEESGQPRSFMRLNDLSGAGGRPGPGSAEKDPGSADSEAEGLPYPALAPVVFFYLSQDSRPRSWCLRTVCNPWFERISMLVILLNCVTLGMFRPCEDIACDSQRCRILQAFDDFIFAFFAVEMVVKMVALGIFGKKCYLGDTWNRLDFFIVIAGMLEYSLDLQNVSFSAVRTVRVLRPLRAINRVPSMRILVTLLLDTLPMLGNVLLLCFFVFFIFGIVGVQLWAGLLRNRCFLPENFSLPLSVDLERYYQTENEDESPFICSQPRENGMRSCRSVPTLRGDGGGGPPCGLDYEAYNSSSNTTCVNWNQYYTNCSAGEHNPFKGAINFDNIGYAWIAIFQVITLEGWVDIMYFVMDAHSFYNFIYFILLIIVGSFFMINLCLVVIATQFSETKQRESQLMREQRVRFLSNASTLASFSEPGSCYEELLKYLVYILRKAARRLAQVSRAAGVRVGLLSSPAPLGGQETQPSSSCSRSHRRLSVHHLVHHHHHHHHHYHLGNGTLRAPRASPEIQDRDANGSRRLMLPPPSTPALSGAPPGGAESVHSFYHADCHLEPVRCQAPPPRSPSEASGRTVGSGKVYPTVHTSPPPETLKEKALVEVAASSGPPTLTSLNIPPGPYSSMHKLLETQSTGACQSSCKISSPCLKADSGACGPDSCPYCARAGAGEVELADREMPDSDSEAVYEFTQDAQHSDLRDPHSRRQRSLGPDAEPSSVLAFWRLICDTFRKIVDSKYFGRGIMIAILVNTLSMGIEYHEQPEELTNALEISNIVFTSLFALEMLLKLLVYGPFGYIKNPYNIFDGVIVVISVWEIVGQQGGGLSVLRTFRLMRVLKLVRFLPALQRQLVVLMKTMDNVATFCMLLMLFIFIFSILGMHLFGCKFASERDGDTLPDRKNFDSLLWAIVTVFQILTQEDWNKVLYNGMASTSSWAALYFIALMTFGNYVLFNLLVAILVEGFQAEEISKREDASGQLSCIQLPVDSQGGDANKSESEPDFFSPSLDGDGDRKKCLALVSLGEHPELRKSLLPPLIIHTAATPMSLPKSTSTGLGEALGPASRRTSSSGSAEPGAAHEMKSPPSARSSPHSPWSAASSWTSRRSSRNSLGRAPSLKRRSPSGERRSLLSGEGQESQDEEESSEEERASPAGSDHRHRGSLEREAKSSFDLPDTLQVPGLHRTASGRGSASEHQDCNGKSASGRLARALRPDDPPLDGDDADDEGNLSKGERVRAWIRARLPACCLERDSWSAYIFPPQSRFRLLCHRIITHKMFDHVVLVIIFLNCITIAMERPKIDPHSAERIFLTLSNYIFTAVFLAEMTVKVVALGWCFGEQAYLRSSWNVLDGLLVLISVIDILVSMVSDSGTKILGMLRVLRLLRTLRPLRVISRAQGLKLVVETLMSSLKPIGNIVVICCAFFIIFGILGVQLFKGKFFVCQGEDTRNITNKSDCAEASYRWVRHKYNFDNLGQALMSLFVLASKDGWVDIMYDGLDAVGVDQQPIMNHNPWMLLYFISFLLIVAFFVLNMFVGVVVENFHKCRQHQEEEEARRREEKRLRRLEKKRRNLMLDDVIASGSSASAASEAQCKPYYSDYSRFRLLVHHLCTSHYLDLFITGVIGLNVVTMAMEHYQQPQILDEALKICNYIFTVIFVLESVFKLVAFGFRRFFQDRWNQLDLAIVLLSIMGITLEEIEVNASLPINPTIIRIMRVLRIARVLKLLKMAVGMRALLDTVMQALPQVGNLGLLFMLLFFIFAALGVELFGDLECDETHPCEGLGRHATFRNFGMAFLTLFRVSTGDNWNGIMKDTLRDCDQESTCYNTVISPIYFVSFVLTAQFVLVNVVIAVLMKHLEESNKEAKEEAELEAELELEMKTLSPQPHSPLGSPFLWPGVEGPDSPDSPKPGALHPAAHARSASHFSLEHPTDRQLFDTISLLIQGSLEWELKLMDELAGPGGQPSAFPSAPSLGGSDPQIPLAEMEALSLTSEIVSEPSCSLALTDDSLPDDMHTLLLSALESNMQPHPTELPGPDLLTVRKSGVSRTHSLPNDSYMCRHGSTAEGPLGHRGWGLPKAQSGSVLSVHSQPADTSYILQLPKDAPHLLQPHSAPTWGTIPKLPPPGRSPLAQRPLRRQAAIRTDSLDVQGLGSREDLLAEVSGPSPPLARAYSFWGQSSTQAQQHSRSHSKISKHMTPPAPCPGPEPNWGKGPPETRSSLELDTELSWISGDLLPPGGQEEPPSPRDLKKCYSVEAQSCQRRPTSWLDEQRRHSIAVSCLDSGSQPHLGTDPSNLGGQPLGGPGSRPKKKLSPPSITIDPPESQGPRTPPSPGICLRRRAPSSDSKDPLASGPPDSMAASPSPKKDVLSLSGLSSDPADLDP
T1 sequence (O95180 whole entry): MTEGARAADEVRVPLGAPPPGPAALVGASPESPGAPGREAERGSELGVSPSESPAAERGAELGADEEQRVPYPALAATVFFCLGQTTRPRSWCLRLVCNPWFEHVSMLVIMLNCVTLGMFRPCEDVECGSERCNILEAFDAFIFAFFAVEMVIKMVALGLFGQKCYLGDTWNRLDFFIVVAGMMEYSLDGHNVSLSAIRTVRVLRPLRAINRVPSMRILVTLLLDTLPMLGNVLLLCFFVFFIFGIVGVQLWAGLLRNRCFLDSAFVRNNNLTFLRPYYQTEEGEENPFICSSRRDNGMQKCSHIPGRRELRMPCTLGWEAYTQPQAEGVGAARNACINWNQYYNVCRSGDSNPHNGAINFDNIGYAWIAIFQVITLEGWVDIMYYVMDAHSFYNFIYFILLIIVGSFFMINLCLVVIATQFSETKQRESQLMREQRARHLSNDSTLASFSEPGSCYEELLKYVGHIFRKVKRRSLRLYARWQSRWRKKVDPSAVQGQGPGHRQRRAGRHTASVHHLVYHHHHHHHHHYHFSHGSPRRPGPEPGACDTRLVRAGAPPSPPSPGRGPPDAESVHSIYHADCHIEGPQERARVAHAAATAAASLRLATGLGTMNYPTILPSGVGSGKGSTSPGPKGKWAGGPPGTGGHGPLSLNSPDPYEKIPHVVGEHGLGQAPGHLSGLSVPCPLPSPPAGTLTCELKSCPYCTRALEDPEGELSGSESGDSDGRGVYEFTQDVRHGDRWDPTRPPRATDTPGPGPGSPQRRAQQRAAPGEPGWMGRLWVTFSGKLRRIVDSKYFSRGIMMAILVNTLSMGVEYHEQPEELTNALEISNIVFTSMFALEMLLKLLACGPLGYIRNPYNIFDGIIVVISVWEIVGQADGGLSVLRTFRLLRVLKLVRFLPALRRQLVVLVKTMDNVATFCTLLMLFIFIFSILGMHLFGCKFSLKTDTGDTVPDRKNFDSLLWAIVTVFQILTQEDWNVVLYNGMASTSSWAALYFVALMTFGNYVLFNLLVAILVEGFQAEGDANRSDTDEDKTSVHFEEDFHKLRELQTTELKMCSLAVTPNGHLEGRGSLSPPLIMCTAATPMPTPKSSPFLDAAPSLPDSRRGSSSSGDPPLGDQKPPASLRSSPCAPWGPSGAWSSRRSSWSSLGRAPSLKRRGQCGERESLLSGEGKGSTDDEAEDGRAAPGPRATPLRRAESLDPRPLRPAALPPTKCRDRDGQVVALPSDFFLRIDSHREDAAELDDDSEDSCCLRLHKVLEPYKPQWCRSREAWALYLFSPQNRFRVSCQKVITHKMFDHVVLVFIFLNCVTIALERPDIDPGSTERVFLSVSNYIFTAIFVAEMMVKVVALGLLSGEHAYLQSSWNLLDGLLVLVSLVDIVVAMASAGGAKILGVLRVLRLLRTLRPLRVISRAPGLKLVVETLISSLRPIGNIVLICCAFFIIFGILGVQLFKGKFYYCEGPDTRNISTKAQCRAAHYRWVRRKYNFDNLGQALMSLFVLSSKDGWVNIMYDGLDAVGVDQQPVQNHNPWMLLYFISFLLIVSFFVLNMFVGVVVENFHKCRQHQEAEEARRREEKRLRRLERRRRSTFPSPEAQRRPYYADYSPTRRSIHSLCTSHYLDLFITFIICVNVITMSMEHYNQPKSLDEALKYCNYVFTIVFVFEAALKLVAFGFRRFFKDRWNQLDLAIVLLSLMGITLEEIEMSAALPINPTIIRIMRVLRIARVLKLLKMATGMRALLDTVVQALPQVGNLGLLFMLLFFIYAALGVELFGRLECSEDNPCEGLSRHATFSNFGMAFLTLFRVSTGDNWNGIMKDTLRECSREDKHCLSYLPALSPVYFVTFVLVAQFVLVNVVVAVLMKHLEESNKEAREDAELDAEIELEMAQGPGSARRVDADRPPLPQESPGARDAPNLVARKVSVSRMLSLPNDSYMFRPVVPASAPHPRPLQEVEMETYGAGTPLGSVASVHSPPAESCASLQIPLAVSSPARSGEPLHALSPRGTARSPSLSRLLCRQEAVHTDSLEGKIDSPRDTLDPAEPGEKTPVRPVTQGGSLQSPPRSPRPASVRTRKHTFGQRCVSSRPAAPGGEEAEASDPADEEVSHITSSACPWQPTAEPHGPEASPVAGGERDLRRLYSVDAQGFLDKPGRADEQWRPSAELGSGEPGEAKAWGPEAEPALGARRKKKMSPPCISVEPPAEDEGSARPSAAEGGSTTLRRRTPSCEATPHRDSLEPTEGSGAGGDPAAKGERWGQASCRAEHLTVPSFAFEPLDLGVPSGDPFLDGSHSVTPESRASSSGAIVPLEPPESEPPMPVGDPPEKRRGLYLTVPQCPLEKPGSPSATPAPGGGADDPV

Structure (SMILES)	Activity [1] [%]	other results
C=CCc1c(O)cc2c(c1O)C(=O)CC(c1ccc(Cl)cc1)O2 (configuration not stated)	51.9	–
C=CCc1c(O)cc2c(c1O)C(=O)CC(c1cc(O)cc(O)c1)O2 (configuration not stated)	74.8	–
C=CCc1c(O)cc2c(c1O)C(=O)CC(c1ccc(O)c(O)c1)O2 (configuration not stated)	86.7	–
CC(C)=CCc1c(O)cc2c(c1O)C(=O)CC(c1cc(O)cc(O)c1)O2 (configuration not stated)	80.9	–
CC(C)=CCc1c(O)cc2c(c1O)C(=O)CC(c1c(O)cccc1O)O2 (configuration not stated)	10.3	–
CC(C)=CCc1ccc2c(c1O)C(=O)CC(c1ccccc1)O2 (configuration not stated)	100	–
C=CCc1ccc2c(c1O)C(=O)CC(c1ccccc1O)O2 (configuration not stated)	32	–
CCC(=CCc1c(O)cc2c(c1O)C(=O)CC(c1ccc(O)cc1)O2)CC (configuration not stated)	22.2	IC50 [2]: 260 nM
C=CCc1c(O)cc2c(c1O)C(=O)CC(c1ccc(OC)cc1)O2 (configuration not stated)	50.8	–
C=CCc1ccc2c(c1O)C(=O)CC(c1ccc(OCC)cc1)O2 (configuration not stated)	65.2	–
COCC(=O)O[C@]1(CCN(C)CCCc2nc3ccccc3[nH]2)CCc2cc(F)ccc2[C@@H]1C(C)C [MIBEFRADIL]	–	IC50 [3]: 1000 nM
CCOc1ccc(C2CC(=O)c3c(ccc(CC=C(CC)CC)c3O)O2)cc1 (configuration not stated)	57.8	–
CC(C)=CCc1c(O)cc2c(c1O)C(=O)CC(c1ccc(O)cc1)O2 (racemic)	12.8	IC50 [2]: 1000 nM; Activity [4]: inactive; IC50 [5]: 1000 nM
C=CCc1c(O)cc2c(c1O)C(=O)CC(c1cccc(O)c1O)O2 (configuration not stated)	83.8	–
C=CCc1ccc2c(c1O)C(=O)CC(c1ccc(Cl)cc1)O2 (configuration not stated)	35.9	–
CC(C)=CCc1ccc2c(c1O)C(=O)CC(c1ccc(Cl)cc1)O2 (configuration not stated)	78.5	–
CC(C)=CCc1c(O)cc2c(c1O)C(=O)CC(c1ccc(Cl)cc1)O2 (configuration not stated)	59.7	–
COc1ccc(C2CC(=O)c3c(ccc(CC=C(C)C)c3O)O2)cc1 (configuration not stated)	81.9	–
CCCC(=CCc1c(O)cc2c(c1O)C(=O)CC(c1ccc(O)cc1)O2)CCC (configuration not stated)	36.8	–
CCC1(C)CC(=O)NC1=O (configuration not stated) [ETHOSUXIMIDE]	–	IC50 [6]: 600000 nM
C=CCc1ccc2c(c1O)C(=O)CC(c1ccc(OC)cc1)O2 (configuration not stated)	59	–

Structure (SMILES)	Activity [1] [%]	other results
C=CCc1c(O)cc2c(c1O)C(=O)CC(c1cccc(O)c1)O2 (configuration not stated)	76.8	–
C=CCc1ccc2c(c1O)C(=O)CC(c1ccccc1)O2 (configuration not stated)	90.1	–
O=C1CC(c2ccc(O)cc2)Oc2cc(O)c(CCC3CCCC3)c(O)c21 (configuration not stated)	5.42	IC50 [2]: 500 nM
CCC(=CCc1ccc2c(c1O)C(=O)CC(c1ccccc1O)O2)CC (configuration not stated)	16.1	–
CC(C)CCc1c(O)cc2c(c1O)C(=O)CC(c1ccc(O)cc1)O2 (configuration not stated)	1.69	IC50 [2]: 480 nM
C=CCc1ccc2c(c1O)C(=O)CC(c1ccc(C)cc1)O2 (configuration not stated)	72.7	–
CC(C)=CCc1c(O)cc2c(c1O)C(=O)CC(c1cccc(O)c1)O2 (configuration not stated)	2.09	IC50 [2]: 1020 nM
CC(C)=CCc1c(O)cc2c(c1O)C(=O)CC(c1ccccc1)O2 (configuration not stated)	72.6	–
CC(C)=CCc1c(O)cc2c(c1O)C(=O)CC(c1ccccc1O)O2 (configuration not stated)	2.04	IC50 [2]: 640 nM
C=C(C)[C@H](CC=C(C)C)Cc1c(O)cc(O)c2c1O[C@H](c1ccc(O)cc1O)CC2=O [SOPHORAFLAVANONE G]	–	IC50 [2]: 1000 nM; IC50 [5]: 1000 nM
CCC(CC)CCc1c(O)cc2c(c1O)C(=O)CC(c1ccc(O)cc1)O2 (configuration not stated)	10.1	–
CC(C)=CCc1c(O)cc(O)c2c1O[C@H](c1ccc(O)cc1)CC2=O	–	IC50 [2]: 1000 nM; IC50 [5]: 1000 nM
C=CCc1c(O)cc2c(c1O)C(=O)CC(c1ccccc1)O2 (configuration not stated)	70.1	–
CCC(=CCc1c(O)cc2c(c1O)C(=O)CC(c1ccccc1O)O2)CC (configuration not stated)	0.33	IC50 [2]: 390 nM; Activity [4]: Active; Activity [7]: Active
O=C1CC(c2ccc(O)cc2)Oc2cc(O)c(CC=C3CCCC3)c(O)c21 (configuration not stated)	1.44	IC50 [2]: 460 nM
CC(C)=CCc1ccc2c(c1O)C(=O)CC(c1ccc(C)cc1)O2 (configuration not stated)	103	–
COc1ccc(C2CC(=O)c3c(cc(O)c(CC=C(C)C)c3O)O2)cc1 (configuration not stated)	47.6	–
CC(C)=CCc1c(O)cc2c(c1O)C(=O)CC(c1cccc(O)c1O)O2 (configuration not stated)	67.1	–
CC(C)=CCc1c(O)cc2c(c1O)C(=O)CC(c1ccc(O)c(O)c1)O2 (configuration not stated)	14.7	–
C=CCc1c(O)cc2c(c1O)C(=O)CC(c1ccccc1O)O2 (configuration not stated)	63	–
CC(C)=CCc1ccc2c(c1O)C(=O)CC(c1ccccc1O)O2 (configuration not stated)	3.77	IC50 [2]: 1250 nM

Reference: ChEMBL document CHEMBL4229462, “Design and synthesis of novel anti-hyperalgesic agents based on 6-prenylnaringenin as the T-type calcium channel blockers” (Bioorg Med Chem, 2018)
